In ChEMBL document CHEMBL1154722, “Syntheses and evaluation of the antioxidant activity of acitretin analogs with amide bond(s) in the polyene spacer” (Eur J Med Chem, 2010):
The source made the active and inactive calls. The rule behind the calls is not given here.

Key:
[1] = Antioxidant activity assessed as inhibition of AAPH-induced lipid peroxidation at 100 uM; format: functional
Outline: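 Run at 37 °C in 0.05 M phosphate buffer pH 7.4 with 10 μL of 16 mM sodium linoleate (stock), compound in DMSO (10 μL). Oxidation started in air by 50 μL of 40 mM AAPH (stock). Conjugated diene formation followed as rising absorbance at 234 nm. Controls carried the same DMSO level. At least triplicate.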

Glycine max [2] = test: Inhibition of soybean lipoxygenase assessed as conversion of sodium linoleate to 13-hydroperoxylinoleate at 100 uM
Outline: (§1)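 Soybean lipoxygenase solution (1/9×10^-4 w/v in saline) incubated at room temperature with sodium linoleate and compound in DMSO. Conversion to 13-hydroperoxylinoleate recorded at 234 nm and compared with a standard inhibitor. At least triplicate.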

[3] = tested on: Radical scavenging activity; test: Antioxidant activity assessed as DPPH radical scavenging activity at 100 uM after 20 mins by spectrophotometry; format: functional
Outline: (§2)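 DPPH at 0.05 mM in absolute ethanol mixed with an equal volume of compound in DMSO. Mixture shaken and left 20 or 60 min. Absorbance read at 517 nm to give percent activity. Three replicates averaged.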

[4] = Inhibition of soybean lipoxygenase assessed as conversion of sodium linoleate to 13-hydroperoxylinoleate; parameters: species or system Glycine max; outline: as §1
Rattus norvegicus = test: Antiinflammatory activity in Fisher 344 rat assessed as inhibition of carrageenan-induced paw edema at 0.01 mmol/Kg, ip administered simultaneously with carrageenan measured after 3.5 hrs relative to control; format: functional; details: Fisher 344, ip
Outline: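 Fischer-344 rats of both sexes (pregnant females excluded), 6–15 per group. Oedema induced in right hind paw by intradermal 0.1 ml 2% carrageenan in water. Compounds suspended in water with a few drops Tween 80, given ip at carrageenan injection. Rats killed at 3.5 h. Injected minus uninjected paw weight compared with water-treated controls as % inhibition. Mean of two experiments.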

[5] = tested on: Radical scavenging activity; test: Antioxidant activity assessed as DPPH radical scavenging activity at 100 uM after 60 mins by spectrophotometry; format: functional; outline: as §2
Glycine max [6] = test: Inhibition of soybean lipoxygenase assessed as conversion of sodium linoleate to 13-hydroperoxylinoleate at 50 uM; outline: as §1
Glycine max [7] = test: Inhibition of soybean lipoxygenase assessed as conversion of sodium linoleate to 13-hydroperoxylinoleate at 10 uM; outline: as §1

Compound | inhibition (Glycine max [2]) | IC50 [4] | inhibition (Glycine max [6]) | inhibition (Glycine max [7]) | inhibition [1] | Activity [3] | inhibition in vivo at 10 µmol/kg (Rattus norvegicus) | Activity [5]
COc1cc(NC(=O)c2cn(C(=O)CCC(=O)O)c3ccccc23)cc(OC)c1OC | 10% | – | – | – | 34% | 12.5% | – | –
COc1cc(OC)c(C2CC(=O)n3c2c(/C=C/C(=O)O)c2ccccc23)cc1OC (stereo not given) | – | 45.2 µM | – | – | 57% | 12% | 9% | –
O=C(O)/C=C/c1ccc(O)c(O)c1 [CAFFEIC ACID] | – | 600 µM | – | – | 17.5% | 5.5% | – | –
COc1cc(C)c(/C=C/C(C)=C/C=C/C(C)=C/C(=O)O)c(C)c1C [ACITRETIN] | 1% | – | – | – | 85% | inactive | 63% | –
COc1cc(OC)c(OC)cc1/C=C/C(=O)n1ccc(/C(C)=C/C(=O)OC(C)(C)C)c1 | 39% | – | – | – | 46% | 8% | – | –
CC(Cc1ccc(O)c(O)c1)C(C)Cc1ccc(O)c(O)c1 (stereo not given) | – | – | – | – | – | 81% | – | 83%
Cc1c(C)c2c(c(C)c1O)CCC(C)(C(=O)O)O2 (stereo not given) | – | – | – | – | 63% | – | – | –
COc1ccc2c(c1)c(CC(=O)O)c(C)n2C(=O)c1ccc(Cl)cc1 [INDOMETHACIN] | – | – | – | – | – | – | 47% | –

The next lines start with results.

inhibition (Glycine max [2]) | IC50 [4] | inhibition (Glycine max [6]) | inhibition (Glycine max [7]) | Compound | inhibition [1] | Activity [3] | inhibition in vivo at 10 µmol/kg (Rattus norvegicus) | Activity [5]
69% | – | – | – | COc1ccc(NC(=O)c2cn(C(=O)/C=C/c3cc(OC)c(OC)cc3OC)c3ccccc23)c(OC)c1 | 42% | 5% | – | –
– | 35 µM | – | – | COc1ccc(NC(=O)c2cn(C(=O)/C=C/C(=O)O)c3ccccc23)c(OC)c1 | 77% | 10% | 46% | –
26% | – | – | – | O=C(O)/C=C/C(=O)n1cc(C(=O)Nc2cccc([N+](=O)[O-])c2)c2ccccc21 | 94% | inactive | – | –
– | 52.4 µM | – | – | O=C(O)/C=C/C(=O)n1cc(C(=O)Nc2ccccc2)c2ccccc21 | 85% | 1% | – | –
– | 100 µM | – | – | COc1ccc(NC(=O)c2cn(C(=O)/C=C/C(=O)OC(C)(C)C)c3ccccc23)c(OC)c1 | 68% | 5% | 58.6% | –
– | 65 µM | – | – | O=C(O)/C=C/c1cn(C(=O)/C=C/c2ccc3c(c2)OCO3)c2ccccc12 | 22% | 21% | 34% | –
57% | – | – | – | COc1cc(NC(=O)c2cn(C(=O)/C=C/C(=O)O)c3ccccc23)cc(OC)c1OC | 64% | 26% | – | –
– | 82.5 µM | – | – | CC(C)(C)OC(=O)/C=C/c1cn(C(=O)/C=C/c2ccc3c(c2)OCO3)c2ccccc12 | 95% | 13% | – | –
43% | – | – | – | CC(C)(C)OC(=O)/C=C1/c2ccccc2-c2c(NC(=O)/C=C/c3ccc4c(c3)OCO4)cccc21 | 49% | inactive | – | 6%
85% | – | 85% | 0% | COc1cc(OC)c(OC)cc1/C=C/C(=O)n1cc(/C=C/C(=O)OC(C)(C)C)c2ccccc21 | 80% | 8.3% | – | –
42% | – | – | – | COc1cc(NC(=O)c2cn(C(=O)/C=C\C(=O)O)c3ccccc23)cc(OC)c1OC | 8% | 2% | – | –
